Test results published in ChEMBL document CHEMBL4689842, “EUbOPEN Chemogenomics Library wave 1” (2021).
Several values for one entry are separate records, joined by “and”; a condition that tells them apart may be missing. Equal values may be shown once.

Tested on: HEK-293T
Experiment: Multiplex assay against HEK293T;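 as to Population Tubulin-Different-Phenotype (%): share of the cells with healthy nuclei that show this phenotype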
Assay type: toxicity, cell-based
Details: human
In short: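 Compound was added to live cells that had been stained at seeding with Hoechst33342, BioTracker Green Microtubule Cytoskeleton Dye, MitoTracker Red and Annexin V Alexa Fluor 680, and imaging followed on a CQ1 microscope at 37°C and 5% CO2. CellPathfinder machine-learning gating divided cells into Hoechst high-intensity objects or normal cells, normal cells into healthy, pyknosed or fragmented nuclei, and pyknosed cells into mitotic or apoptotic. Tubulin, mitochondrial-mass and membrane-permeability phenotypes are per cents of healthy-nucleus cells.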

[1] = 12 h, 1 µM, compound concentration 1 uM, replicate 1
[2] = 12 h, 1 µM, compound concentration 1 uM, replicate 2
[3] = 12 h, 10 µM, compound concentration 10 uM, replicate 1
[4] = 12 h, 10 µM, compound concentration 10 uM, replicate 2
[5] = 24 h, 1 µM, compound concentration 1 uM, replicate 1
[6] = 24 h, 1 µM, compound concentration 1 uM, replicate 2
[7] = 24 h, 10 µM, compound concentration 10 uM, replicate 1
[8] = 24 h, 10 µM, compound concentration 10 uM, replicate 2
[9] = 48 h, 10 µM, compound concentration 10 uM, replicate 1
[10] = 48 h, 10 µM, compound concentration 10 uM, replicate 2
[11] = 48 h, 1 µM, compound concentration 1 uM, replicate 1
[12] = 48 h, 1 µM, compound concentration 1 uM, replicate 2

## COc1cc(N2CCC(N(C)C)CC2)ccc1Nc1ncc(Cl)c(Nc2ccccc2P(C)(C)=O)n1
[1]
  Population Apoptotic (%): 16%
  Population Fragmented Nuclei (%): 19%
  Population Healthy Nuclei (%): 61%
  Population Hoechst High Intensity Objects (%): 14%
  Population Membrane Permeable-Phenotype (%): 1%
  Population Mitochondria Different-Phenotype (%): 9%
  Population Mitotic Cells (%): 83%
  Population Normal (%): 85%
  Population Pyknosed Nuclei (%): 18%
  Population Tubulin-Different-Phenotype (%): 7%
  Total Cell Count: 684
[2]
  Population Apoptotic (%): 14%
  Population Fragmented Nuclei (%): 8%
  Population Healthy Nuclei (%): 84%
  Population Hoechst High Intensity Objects (%): 5%
  Population Mitochondria Different-Phenotype (%): 19%
  Population Mitotic Cells (%): 85%
  Population Normal (%): 94%
  Population Pyknosed Nuclei (%): 6%
  Population Tubulin-Different-Phenotype (%): 21%
  Total Cell Count: 1309
[3]
  Population Fragmented Nuclei (%): 10% and 13%
  Population Healthy Nuclei (%): 23% and 51%
  Population Hoechst High Intensity Objects (%): 21% and 20%
  Population Membrane Permeable-Phenotype (%): 0% and 6%
  Population Mitotic Cells (%): 29% and 78%
  Population Normal (%): 78% and 79%
  Population Pyknosed Nuclei (%): 66% and 35%
  Population Tubulin-Different-Phenotype (%): 97% and 54%
  Total Cell Count: 211 and 606
[4]
  Population Fragmented Nuclei (%): 3%
  Population Hoechst High Intensity Objects (%): 12% and 9%
  Population Membrane Permeable-Phenotype (%): 3%
  Population Mitochondria Different-Phenotype (%): 86% and 54%
  Population Mitotic Cells (%): 41% and 87%
  Population Normal (%): 87% and 90%
  Population Tubulin-Different-Phenotype (%): 100% and 85%
[5]
  Population Apoptotic (%): 14%
  Population Fragmented Nuclei (%): 17%
  Population Healthy Nuclei (%): 69%
  Population Hoechst High Intensity Objects (%): 9%
  Population Membrane Permeable-Phenotype (%): 5%
  Population Mitochondria Different-Phenotype (%): 8%
  Population Mitotic Cells (%): 85%
  Population Normal (%): 90%
  Population Pyknosed Nuclei (%): 12%
  Population Tubulin-Different-Phenotype (%): 14%
  Total Cell Count: 667
[6]
  Population Apoptotic (%): 12%
  Population Fragmented Nuclei (%): 20%
  Population Healthy Nuclei (%): 77%
  Population Hoechst High Intensity Objects (%): 4%
  Population Membrane Permeable-Phenotype (%): 3%
  Population Mitochondria Different-Phenotype (%): 4%
  Population Mitotic Cells (%): 87%
  Population Normal (%): 95%
  Population Pyknosed Nuclei (%): 2%
  Population Tubulin-Different-Phenotype (%): 19%
  Total Cell Count: 2108
[7]
  Population Apoptotic (%): 74% and 37%
  Population Fragmented Nuclei (%): 12% and 14%
  Population Healthy Nuclei (%): 31% and 55%
  Population Hoechst High Intensity Objects (%): 24% and 22%
  Population Membrane Permeable-Phenotype (%): 1% and 7%
  Population Mitochondria Different-Phenotype (%): 98% and 51%
  Population Mitotic Cells (%): 25% and 62%
  Population Normal (%): 75% and 77%
  Population Pyknosed Nuclei (%): 55% and 30%
  Population Tubulin-Different-Phenotype (%): 98% and 73%
  Total Cell Count: 229 and 561
[8]
  Population Fragmented Nuclei (%): 7% and 5%
  Population Hoechst High Intensity Objects (%): 19% and 9%
  Population Membrane Permeable-Phenotype (%): 0% and 10%
  Population Mitochondria Different-Phenotype (%): 95% and 60%
  Population Normal (%): 80% and 90%
  Population Tubulin-Different-Phenotype (%): 95% and 93%
[9]
  Population Apoptotic (%): 77%
  Population Fragmented Nuclei (%): 18%
  Population Healthy Nuclei (%): 34%
  Population Hoechst High Intensity Objects (%): 23%
  Population Membrane Permeable-Phenotype (%): 0%
  Population Mitochondria Different-Phenotype (%): 100%
  Population Mitotic Cells (%): 22%
  Population Normal (%): 76%
  Population Pyknosed Nuclei (%): 47%
  Population Tubulin-Different-Phenotype (%): 100%
  Total Cell Count: 239
[10]
  Population Apoptotic (%): 91%
  Population Fragmented Nuclei (%): 8%
  Population Healthy Nuclei (%): 17%
  Population Hoechst High Intensity Objects (%): 17%
  Population Mitochondria Different-Phenotype (%): 90%
  Population Mitotic Cells (%): 8%
  Population Normal (%): 82%
  Population Pyknosed Nuclei (%): 74%
  Population Tubulin-Different-Phenotype (%): 85%
  Total Cell Count: 147

## Nc1ccc(C(=O)Nc2cccc(-c3nc(N4CCOCC4)c4oc5ncccc5c4n3)c2)cn1
[1]
  Population Apoptotic (%): 66%
  Population Fragmented Nuclei (%): 24%
  Population Healthy Nuclei (%): 15%
  Population Hoechst High Intensity Objects (%): 19%
  Population Mitochondria Different-Phenotype (%): 94%
  Population Mitotic Cells (%): 33%
  Population Normal (%): 80%
  Population Pyknosed Nuclei (%): 60%
  Population Tubulin-Different-Phenotype (%): 94%
[2]
  Population Apoptotic (%): 34%
  Population Fragmented Nuclei (%): 8%
  Population Healthy Nuclei (%): 10%
  Population Hoechst High Intensity Objects (%): 8%
  Population Mitochondria Different-Phenotype (%): 46%
  Population Mitotic Cells (%): 65%
  Population Normal (%): 91%
  Population Pyknosed Nuclei (%): 81%
  Population Tubulin-Different-Phenotype (%): 80%
  Total Cell Count: 149
[3]
  Population Apoptotic (%): 83%
  Population Fragmented Nuclei (%): 44%
  Population Healthy Nuclei (%): 5%
  Population Hoechst High Intensity Objects (%): 25%
  Population Mitochondria Different-Phenotype (%): 100%
  Population Mitotic Cells (%): 16%
  Population Normal (%): 74%
  Population Pyknosed Nuclei (%): 49%
  Population Tubulin-Different-Phenotype (%): 76%
  Total Cell Count: 385
[4]
  Population Apoptotic (%): 53%
  Population Fragmented Nuclei (%): 15%
  Population Healthy Nuclei (%): 13%
  Population Hoechst High Intensity Objects (%): 8%
  Population Mitochondria Different-Phenotype (%): 75%
  Population Mitotic Cells (%): 46%
  Population Normal (%): 91%
  Population Pyknosed Nuclei (%): 70%
  Population Tubulin-Different-Phenotype (%): 70%
  Total Cell Count: 330
[5]
  Population Apoptotic (%): 64%
  Population Fragmented Nuclei (%): 22%
  Population Healthy Nuclei (%): 17%
  Population Hoechst High Intensity Objects (%): 19%
  Population Mitochondria Different-Phenotype (%): 95%
  Population Mitotic Cells (%): 35%
  Population Normal (%): 80%
  Population Pyknosed Nuclei (%): 59%
  Population Tubulin-Different-Phenotype (%): 90%
  Total Cell Count: 147
[6]
  Population Apoptotic (%): 40%
  Population Fragmented Nuclei (%): 3%
  Population Healthy Nuclei (%): 37%
  Population Hoechst High Intensity Objects (%): 8%
  Population Mitochondria Different-Phenotype (%): 68%
  Population Mitotic Cells (%): 59%
  Population Normal (%): 91%
  Population Pyknosed Nuclei (%): 58%
  Population Tubulin-Different-Phenotype (%): 96%
  Total Cell Count: 171
[7]
  Population Apoptotic (%): 80%
  Population Fragmented Nuclei (%): 45%
  Population Healthy Nuclei (%): 7%
  Population Hoechst High Intensity Objects (%): 21%
  Population Mitochondria Different-Phenotype (%): 100%
  Population Mitotic Cells (%): 19%
  Population Normal (%): 78%
  Population Pyknosed Nuclei (%): 47%
  Population Tubulin-Different-Phenotype (%): 79%
  Total Cell Count: 389
[8]
  Population Apoptotic (%): 67%
  Population Fragmented Nuclei (%): 15%
  Population Healthy Nuclei (%): 15%
  Population Hoechst High Intensity Objects (%): 8%
  Population Mitochondria Different-Phenotype (%): 81%
  Population Mitotic Cells (%): 32%
  Population Normal (%): 91%
  Population Pyknosed Nuclei (%): 69%
  Population Tubulin-Different-Phenotype (%): 50%
  Total Cell Count: 315
[11]
  Population Apoptotic (%): 67%
  Population Fragmented Nuclei (%): 27%
  Population Healthy Nuclei (%): 31%
  Population Hoechst High Intensity Objects (%): 20%
  Population Mitochondria Different-Phenotype (%): 82%
  Population Mitotic Cells (%): 32%
  Population Normal (%): 79%
  Population Pyknosed Nuclei (%): 40%
  Population Tubulin-Different-Phenotype (%): 86%
  Total Cell Count: 183
[12]
  Population Apoptotic (%): 61%
  Population Fragmented Nuclei (%): 6%
  Population Healthy Nuclei (%): 55%
  Population Hoechst High Intensity Objects (%): 8%
  Population Mitochondria Different-Phenotype (%): 49%
  Population Mitotic Cells (%): 38%
  Population Normal (%): 91%
  Population Pyknosed Nuclei (%): 38%
  Population Tubulin-Different-Phenotype (%): 92%
  Total Cell Count: 187
[9]
  Population Apoptotic (%): 75%
  Population Fragmented Nuclei (%): 51%
  Population Healthy Nuclei (%): 10%
  Population Hoechst High Intensity Objects (%): 28%
  Population Mitochondria Different-Phenotype (%): 97%
  Population Mitotic Cells (%): 24%
  Population Normal (%): 71%
  Population Pyknosed Nuclei (%): 38%
  Population Tubulin-Different-Phenotype (%): 60%
  Total Cell Count: 484
[10]
  Population Apoptotic (%): 73%
  Population Fragmented Nuclei (%): 17%
  Population Healthy Nuclei (%): 18%
  Population Hoechst High Intensity Objects (%): 8%
  Population Mitochondria Different-Phenotype (%): 84%
  Population Mitotic Cells (%): 26%
  Population Normal (%): 91%
  Population Pyknosed Nuclei (%): 64%
  Population Tubulin-Different-Phenotype (%): 55%
  Total Cell Count: 304
